For experiment [1], the system named is HUH7 cells. In words: Invasion assay. It counts as cell-based, human. As to conditions: low concentrations. In short, it runs like this: (§1)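 Cells (HUH7 in RPMI1640, HEP3B in DMEM) were serum-starved for 12 h. They were then seeded at 5.0 × 10^4 cells per chamber into 8 μm ECMatrix-coated transwell chambers (QCM collagen invasion kit). Test compound was added and chambers were incubated at 37 °C under 5% CO2. Invaded cells were stained with 0.005% crystal violet in PBS.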

Experiment [2] concerns KMS-11 cells. Put plainly: Cell proliferation assay. It counts as cell-based.
For experiment [3], the target named is FGFR4 WT (Homo sapiens, UniProt P22455). In words: Radiometric biochemical kinase assay.
The subject of experiment [4] is HEP3B cells. Put plainly: Invasion assay. Particulars: low concentrations. It counts as cell-based, human. In short, it runs like this:
as §1

Experiment [5] relates to MDA-MB-453 cells. Put plainly: Cell proliferation assay. It counts as cell-based. In short, it runs like this: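 MDA-MB-453 cells (DMEM, 10% FBS, 37 °C, 5% CO2) were plated at 5 × 10^3 per well in 96-well plates. Test compound was added at 10 doses in 3-fold serial dilution for 72 h. Viability was read by CellTiter-Glo luminescence, and GI50 was derived from the dose-response curves.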

Experiment [6] relates to HUH7 cells. In words: Scratch wound healing migration assay. Type of experiment: cell-based, human. Particulars: GNF-7 0.01 or 0.05 μM, SIJ1263 0.002 or 0.005 μM, PD173074 0.1 μM, 36 h.
Experiment [7] relates to HUH7 cells. Put plainly: Cell proliferation assay. Type of experiment: cell-based, human. In short, it runs like this:
(§2)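 Seeding was 5 × 10^3 cells per well in 96-well plates: HEP3B in DMEM, HUH7 and HEPG2 in RPMI1640, all with 10% FBS at 37 °C under 5% CO2. Cells received 10 doses of test compound in 3-fold serial dilution for 72 h. Viability was read by CellTiter-Glo luminescence.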

Experiment [8] concerns HEPG2 cells. In words: Cell proliferation assay. Type of experiment: cell-based, human. As to conditions: FGFR4 overexpression, HCC. In short, it runs like this: as §2
The test system of experiment [9] is AN3-CA cells. In words: Cell proliferation assay. As to conditions: 72 h. Type of experiment: cell-based.
Experiment [10] deals with J82 cells. Put plainly: Cell proliferation assay. It counts as cell-based.
The test system of experiment [11] is HEP3B cells. In words: Cell proliferation assay. Type of experiment: cell-based, human. Particulars: 72 h. The method in brief:
as §2

Experiment [12] relates to HEP3B cells. In words: Scratch wound healing migration assay. It counts as cell-based, human. Particulars: GNF-7 0.01 or 0.05 μM, SIJ1263 0.002 or 0.005 μM, PD173074 0.1 μM.
The test system of experiment [13] is phosphorylation of FGFR and downstream molecules (PLCγ, FRS2α, AKT, ERK1/2) in HUH7 cells. Put plainly: Western blot of FGFR signaling. It counts as cell-based, human. Particulars: dose-dependent. In short, it runs like this:
(§3)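 After SDS-PAGE, proteins were transferred to nitrocellulose and blocked in 5% milk in TBS-T. Rabbit antibodies (FGFR4, pFGFR, pERK, pFRS2α, pPLCγ, β-actin) were applied overnight at 4 °C, then secondary for 1 h. Detection was by ECL with densitometry.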

The test system of experiment [14] is HEP3B cells. In words: Cell cycle analysis. It counts as cell-based, human. As to conditions: 18 h. The method in brief: (§4)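 Cells seeded at 1 × 10^5 on 60 mm plates and exposed to test compound for 18 h. They were then fixed in 70% ethanol and resuspended in PBS containing 50 μg/mL propidium iodide. DNA content was measured by flow cytometry to give the cell cycle phase distribution.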

The target in experiment [15] is FGFR2 WT (Homo sapiens, UniProt P21802). In words: Radiometric biochemical kinase assay. Particulars: ATP 10 µM.
In experiment [16] the test system is HEP3B cells. Put plainly: Apoptosis assay. It counts as cell-based, human. Particulars: 24 h. The method in brief:
(§5)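 Cells (1 × 10^5) were treated with test compound for 24 h, then harvested and stained with Alexa Fluor 488 annexin V and propidium iodide per kit instructions, and analysed by flow cytometry. Culture: HEP3B and SK-HEP1 in DMEM, HUH7 in RPMI1640, each with 10% FBS and antibiotic-antimycotic, at 37 °C under 5% CO2.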

Experiment [17] deals with SK-HEP1 cells. Put plainly: Soft agar anchorage-independent growth assay. Type of experiment: cell-based. As to conditions: 5 µM, 3 weeks. In short, it runs like this:
(§6)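 The base layer was 0.5% agar in DMEM in 6-well plates. Cells were suspended in 2× DMEM with 0.7% agar (0.35% agar per legend) at 5 × 10^3 cells per well and overlaid with medium containing test compound. Plates were incubated for 3 weeks at 37 °C under 5% CO2. Colonies were stained with iodonitrotetrazolium chloride in PBS and imaged.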

Experiment [18] relates to HUH7 cells. In words: Cell cycle analysis. Type of experiment: cell-based, human. As to conditions: 18 h. The method in brief: as §4
Experiment [19] concerns the target FGFR1 V561M (Homo sapiens, UniProt P11362, V561M). In words: Radiometric biochemical kinase assay. As to conditions: ATP 10 µM.
For experiment [20], the target named is FGFR2 N549H (Homo sapiens, UniProt P21802, N549H). Put plainly: Radiometric biochemical kinase assay. Particulars: ATP 10 µM.
Experiment [21] relates to HUH7 cells. In words: Apoptosis assay. As to conditions: 24 h. It counts as cell-based, human. The method in brief: as §5
For experiment [22], the system named is phosphorylation of FGFR and downstream molecules (PLCγ, FRS2α, AKT, ERK1/2) in HEP3B cells. In words: Western blot of FGFR signaling. Type of experiment: cell-based, human. As to conditions: dose-dependent. In short, it runs like this:
as §3

Experiment [23] relates to HEP3B cells. In words: Soft agar anchorage-independent growth assay. Type of experiment: cell-based, human. As to conditions: GNF-7 0.1 or 0.5 µM, SIJ1263 0.01 or 0.05 µM, 3 weeks. The method in brief:
as §6

The test system of experiment [24] is HUH7 cells. Put plainly: Soft agar anchorage-independent growth assay. It counts as cell-based, human. As to conditions: GNF-7 0.1 or 0.5 µM, SIJ1263 0.01 or 0.05 µM, 3 weeks. The method in brief:
as §6

Experiment [25] concerns the target FGFR1 WT (Homo sapiens, UniProt P11362). In words: Radiometric biochemical kinase assay. As to conditions: ATP 10 µM.
Experiment [26] concerns SK-HEP1 cells. In words: Cell cycle analysis. Type of experiment: cell-based. Particulars: 18 h.
Experiment [27] concerns SK-HEP1 cells. In words: Apoptosis assay. Particulars: 24 h. Type of experiment: cell-based. In short, it runs like this:
as §5

The structures appear in SMILES notation. Where two headings read alike, the source gives them in different places.

Sequence of FGFR4 WT (P22455 22-802): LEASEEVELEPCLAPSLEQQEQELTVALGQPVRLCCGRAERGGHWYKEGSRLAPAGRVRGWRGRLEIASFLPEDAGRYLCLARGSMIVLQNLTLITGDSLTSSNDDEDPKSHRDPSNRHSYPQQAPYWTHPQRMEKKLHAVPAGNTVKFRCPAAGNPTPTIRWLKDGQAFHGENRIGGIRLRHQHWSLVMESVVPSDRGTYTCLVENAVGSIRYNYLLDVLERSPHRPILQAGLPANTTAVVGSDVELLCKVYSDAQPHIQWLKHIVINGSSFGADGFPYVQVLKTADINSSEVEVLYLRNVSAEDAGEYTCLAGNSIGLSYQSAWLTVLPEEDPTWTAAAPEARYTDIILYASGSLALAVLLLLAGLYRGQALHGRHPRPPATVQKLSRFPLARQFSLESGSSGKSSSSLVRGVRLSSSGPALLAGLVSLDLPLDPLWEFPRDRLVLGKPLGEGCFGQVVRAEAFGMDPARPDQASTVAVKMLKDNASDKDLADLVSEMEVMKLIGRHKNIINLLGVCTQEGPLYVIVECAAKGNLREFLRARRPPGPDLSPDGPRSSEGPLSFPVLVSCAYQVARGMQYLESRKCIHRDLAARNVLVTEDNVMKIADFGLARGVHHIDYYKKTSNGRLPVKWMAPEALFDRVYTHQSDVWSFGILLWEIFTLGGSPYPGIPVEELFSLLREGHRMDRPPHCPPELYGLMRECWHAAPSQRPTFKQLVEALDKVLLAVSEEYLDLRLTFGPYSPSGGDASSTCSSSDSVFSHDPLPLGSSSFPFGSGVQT
Sequence of FGFR1 V561M (P11362 22-822 V561M): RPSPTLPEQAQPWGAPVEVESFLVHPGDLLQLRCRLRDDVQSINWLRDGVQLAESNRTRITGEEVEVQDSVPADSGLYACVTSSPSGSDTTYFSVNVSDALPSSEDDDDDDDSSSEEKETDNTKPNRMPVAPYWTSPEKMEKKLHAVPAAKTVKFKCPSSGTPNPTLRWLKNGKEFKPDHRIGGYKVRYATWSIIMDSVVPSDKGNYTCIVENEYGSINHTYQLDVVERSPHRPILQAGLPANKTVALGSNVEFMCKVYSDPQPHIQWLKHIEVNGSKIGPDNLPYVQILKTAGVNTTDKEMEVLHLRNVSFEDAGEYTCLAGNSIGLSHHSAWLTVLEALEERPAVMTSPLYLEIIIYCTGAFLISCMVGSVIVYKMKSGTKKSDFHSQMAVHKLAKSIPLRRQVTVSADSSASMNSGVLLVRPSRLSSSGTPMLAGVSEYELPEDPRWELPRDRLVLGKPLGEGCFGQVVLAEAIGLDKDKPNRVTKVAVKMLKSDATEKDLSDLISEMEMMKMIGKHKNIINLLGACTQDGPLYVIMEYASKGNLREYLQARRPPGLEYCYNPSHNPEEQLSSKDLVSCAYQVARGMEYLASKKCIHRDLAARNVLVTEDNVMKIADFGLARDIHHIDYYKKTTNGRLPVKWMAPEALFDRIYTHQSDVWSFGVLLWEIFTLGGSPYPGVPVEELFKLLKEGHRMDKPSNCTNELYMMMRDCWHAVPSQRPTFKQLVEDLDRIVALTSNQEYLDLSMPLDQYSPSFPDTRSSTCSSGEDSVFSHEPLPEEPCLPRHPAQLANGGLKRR
Sequence of FGFR2 N549H (P21802 22-821 N549H): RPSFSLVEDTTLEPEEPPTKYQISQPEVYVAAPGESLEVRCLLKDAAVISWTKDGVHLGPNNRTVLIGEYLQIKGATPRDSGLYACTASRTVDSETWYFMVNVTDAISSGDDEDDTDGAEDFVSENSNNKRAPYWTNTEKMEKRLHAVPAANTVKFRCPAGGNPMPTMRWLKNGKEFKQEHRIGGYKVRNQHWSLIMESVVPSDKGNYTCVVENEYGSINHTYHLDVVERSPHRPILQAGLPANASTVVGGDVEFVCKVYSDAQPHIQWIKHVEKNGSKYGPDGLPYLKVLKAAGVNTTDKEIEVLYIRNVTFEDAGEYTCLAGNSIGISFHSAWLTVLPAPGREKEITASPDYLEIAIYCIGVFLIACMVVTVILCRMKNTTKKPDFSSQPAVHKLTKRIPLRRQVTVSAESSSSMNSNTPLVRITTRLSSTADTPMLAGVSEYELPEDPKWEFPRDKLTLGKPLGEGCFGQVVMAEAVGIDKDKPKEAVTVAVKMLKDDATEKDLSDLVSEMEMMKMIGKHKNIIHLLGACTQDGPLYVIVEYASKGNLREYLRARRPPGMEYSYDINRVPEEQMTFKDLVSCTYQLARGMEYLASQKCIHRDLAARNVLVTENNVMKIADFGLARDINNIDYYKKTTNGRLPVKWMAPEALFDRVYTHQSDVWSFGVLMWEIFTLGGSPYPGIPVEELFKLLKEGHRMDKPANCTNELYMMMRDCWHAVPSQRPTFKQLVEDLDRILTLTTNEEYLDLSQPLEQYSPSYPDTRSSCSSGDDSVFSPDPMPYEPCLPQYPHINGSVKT
Sequence of FGFR2 WT (P21802 22-821): as the sequence (P21802 22-821 N549H) above, with H528N counted along it
Sequence of FGFR1 WT (P11362 22-822): as the sequence (P11362 22-822 V561M) above, with M540V counted along it

Consider `CCN(CC)CCCCNc1ncc2cc(-c3cc(OC)cc(OC)c3)c(NC(=O)NC(C)(C)C)nc2n1` [PD173074], for which the effect on invasion result in [1] and in experiment [4] was “little effect on invasion capability” in each case. The GI50 (as a rule, the concentration at which growth is held to half of that of the control) in experiment [2] (Homo sapiens, KMS-11, 72 h) is 64 ± 20 nM; in [5] (Homo sapiens, MDA-MB-453, 72 h), above 10000 nM; in [7] (Homo sapiens, Huh-7, 72 h) it was 598 ± 240 nM; in experiment [8] (72 h), 13400 ± 3600 nM; in experiment [8] (Homo sapiens, HepG2, 72 h), above 10000 nM; in experiment [9] (Homo sapiens), 973 ± 2550 nM. In addition, the GI50 was determined as 975 ± 450 nM in experiment [10] (Homo sapiens, J82, 72 h) and 2500 ± 490 nM in experiment [11] (Homo sapiens, Hep3B). In experiment [3], the IC50 (usually the concentration at which inhibition is half-maximal) amounted to 97 nM. Further, the “wound healing (migration)” value in [6] and in [12] was “moderately reduced the wound healing” throughout.
For the compound `CCN1CCN(c2ccc(Nc3cc(N(C)C(=O)Nc4c(Cl)c(OC)cc(OC)c4Cl)ncn3)cc2)CC1` [BGJ398, 3-(2,6-dichloro-3,5-dimethoxy-phenyl)-1-{6-[4-(4-ethyl-piperazin-1-yl)-phenylamino]-pyrimidin-4-yl}-1-methyl-urea], the 50% growth inhibitory concentration (GI50) in [2] (Homo sapiens, KMS-11, 72 h) worked out at 143 ± 100 nM; in [5] (Homo sapiens, MDA-MB-453, 72 h), 2640 ± 280 nM; in experiment [7] (Homo sapiens, Huh-7, 72 h), 157 ± 120 nM; in experiment [8] (Homo sapiens, HepG2, 72 h), 5370 ± 1100 nM; in experiment [9] (Homo sapiens), 57 ± 10 nM; in [10] (Homo sapiens, J82, 72 h) it was 2840 ± 1570 nM. For the same compound, the GI50 in experiment [11] (Homo sapiens, Hep3B) is 1370 ± 140 nM.
Consider `C=CC(=O)Nc1cccc(C)c1Nc1ncc2cc(-c3c(Cl)c(OC)cc(OC)c3Cl)ccc2n1` [BLU9931], for which the GI50 turned out to be 541 ± 10 nM in experiment [2] (Homo sapiens, KMS-11, 72 h); 2150 ± 380 nM in [5] (Homo sapiens, MDA-MB-453, 72 h); 715 ± 100 nM in [7] (Homo sapiens, Huh-7, 72 h); 9200 ± 450 nM in experiment [9] (Homo sapiens); 5870 ± 580 nM in experiment [10] (Homo sapiens, J82, 72 h); 4220 ± 1030 nM in experiment [11] (Homo sapiens, Hep3B).
As for `CNC(=O)c1cc(Oc2ccc(NC(=O)Nc3ccc(Cl)c(C(F)(F)F)c3)cc2)ccn1` [sorafenib], the GI50 in experiment [7] (Homo sapiens, Huh-7, 72 h) was determined as 9590 ± 2060 nM; in experiment [8] (Homo sapiens, HepG2, 72 h) it was 8560 ± 1450 nM; in experiment [11] (Homo sapiens, Hep3B), 5420 ± 1120 nM.
Turning to `Cc1ccc(Nc2ncc3c(n2)N(C)C(=O)N(c2cc(NC(=O)c4cccc(C(F)(F)F)c4)ccc2C)C3)cn1` [GNF-7], the “phosphorylation of FGFR and downstream signaling molecules” value in experiment [13] and in [22] was “inhibiting significantly phosphorylation” each time. Moreover, the effect on invasion entry in experiment [1] and in experiment [4] was “remarkably attenuate invasion” each time. For the same compound, the GI50 amounted to 15 nM in experiment [2] (KMS-11, FGFR3 Y373C, myeloma, 72 h); 443 ± 70 nM in experiment [5] (MDA-MB-453, FGFR4 overexpression, breast cancer, 72 h); 60 ± 10 nM in experiment [7] (HUH7, FGFR4 overexpression, HCC, 72 h); 366 ± 70 nM in experiment [8] (72 h); 17 nM in experiment [9] (FGFR2 N549K/K310R, endometrium); 50 ± 10 nM in experiment [10] (J82, FGFR3 K652E, urinary bladder, 72 h). Moreover, the GI50 in [11] (HEP3B, FGFR4 overexpression, HCC) stood at 373 ± 150 nM. Also, the cell cycle distribution entry in [14] and in experiment [18] was “induce G0/G1 phase cell cycle arrest with decrease in the S phase” throughout. For the same compound, the IC50 in experiment [15] stood at 20 nM; in experiment [3] (FGFR4 WT, radiometric, ATP 10 µM) it was 4 nM; in [3] (read-out: IC50 against FGFR4, wtFGFR4), 4.17 nM; in experiment [19] it was 7540 nM; in [20] it was 7 nM; in experiment [25], 11 nM. For the same compound, the apoptosis induction entry in [16] is given as “inducing apoptosis”; in experiment [21], “inducing apoptosis”; in experiment [27] it was “little effects”. For the same compound, in [17], the “block of colony formation” value is 11%. For the same compound, the “wound healing (migration)” value in experiment [6] and in experiment [12] was “substantially reduced” throughout. Also, the suppression of colony-formation result in experiment [23] and in experiment [24] was “almost completely” throughout. Moreover, in experiment [26], the “induction of G0/G1 phase cell cycle arrest” value was “little effects”.

The values above are taken from paper PMC8649585 (Neoplasia (New York, N.Y.), 2021).
